The target of assay [1] is Dual specificity mitogen-activated protein kinase kinase 1 (Mus musculus, UniProt P31938). Put plainly: Inhibition of MEK1 in mouse C26 cells assessed as inhibition of ERK1/2 phosphorylation incubated for 1 hr by Western blotting. It counts as cell-based.
In assay [2] the test system is A549. Description: Cytotoxic activity against human A549 cells assessed as reduction in cell viability incubated for 48 hrs by alamar blue assay. It counts as functional, cell-based. The gist of the method:
(§1)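 Cells grown in RPMI with 10% heat-inactivated FBS and 1% penicillin/streptomycin/glutamine at 37 °C, 5% CO2. Compounds made as 10 mM DMSO stocks, serially diluted in RPMI. Controls received media with 1% DMSO. Viability read by AlamarBlue fluorescence 48 h after dosing. Combination treatments used co-administered single agents.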

The test system of assay [3] is D54. Description: Cytotoxic activity against human D54 cells assessed as reduction in cell viability incubated for 48 hrs in presence of ZSTK474 by alamar blue assay. The format is functional, cell-based. The gist of the method: as §1
The subject of assay [4] is D54. Description: Cytotoxic activity against human D54 cells assessed as reduction in cell viability incubated for 48 hrs by alamar blue assay. The format is functional, cell-based. The method in brief:
as §1

The test system of assay [5] is A549. Description: Inhibition of PI3K in human A549 cells assessed as inhibition of AKT phosphorylation at 1 to 25 uM incubated for 1 hr by Western blotting. It counts as cell-based. The method in brief:
(§2)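 Cells seeded 24 h before treatment, then exposed to compounds for 1 h; DMSO vehicle control. Lysis in NP-40 buffer (1% NP40, 150 mM NaCl, 25 mM Tris pH 8.0) with protease and phosphatase inhibitors. Protein measured by Lowry. Equal protein run on 4-12% Bis-Tris gels and blotted. Probes: pERK1/2 (Thr202/Tyr204), pAKT (S473), total ERK/AKT, β-actin; ECL detection.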

Assay [6] deals with D54. Description: Inhibition of PI3K in human D54 cells assessed as inhibition of AKT phosphorylation at 1 to 25 uM incubated for 1 hr by Western blotting. The format is cell-based. The method in brief: as §2
For assay [7], the target named is T1, Dual specificity mitogen-activated protein kinase kinase 1 (Homo sapiens, UniProt Q02750). Description: Inhibition of MEK1 in human D54 cells assessed as inhibition of ERK1/2 phosphorylation at 1 to 25 uM incubated for 1 hr by Western blotting. The format is cell-based. The gist of the method: as §2
T1 sequence (Q02750 whole entry): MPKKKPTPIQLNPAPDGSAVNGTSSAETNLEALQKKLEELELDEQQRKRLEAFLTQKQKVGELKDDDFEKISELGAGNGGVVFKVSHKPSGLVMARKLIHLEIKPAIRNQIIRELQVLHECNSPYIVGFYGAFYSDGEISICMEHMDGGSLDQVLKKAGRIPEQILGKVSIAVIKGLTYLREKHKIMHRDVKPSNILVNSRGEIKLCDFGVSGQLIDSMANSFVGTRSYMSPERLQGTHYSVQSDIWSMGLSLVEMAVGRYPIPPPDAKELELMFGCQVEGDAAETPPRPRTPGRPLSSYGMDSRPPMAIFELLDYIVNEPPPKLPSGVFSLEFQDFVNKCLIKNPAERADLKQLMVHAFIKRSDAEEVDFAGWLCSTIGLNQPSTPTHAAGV
For assay [8], the target named is T1, Dual specificity mitogen-activated protein kinase kinase 1. Description: Inhibition of MEK1 in human A549 cells assessed as inhibition of ERK1/2 phosphorylation at 1 to 25 uM incubated for 1 hr by Western blotting. The format is cell-based. The method in brief:
as §2

Assay [9] deals with Mus musculus. Put plainly: In-vivo inhibition of MEK1 in human D54 cells xenografted nude Foxn1nu mouse assessed as reduction in tumor ERK1/2 phosphorylation dosed through oral gavage 2 hrs before mouse sacrifice by Western blot method. The format is functional, organism-based. The gist of the method: (§3)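 Five-week-old athymic nude Foxn1nu mice given s.c. flank injections of 1×10^6 cells in 50% RPMI/50% Matrigel (n=2 per tumor type). At about 150 mm³ tumor volume, mice were fasted 4 h, then dosed by oral gavage with 375 mg/kg in DMSO:HPBCD (3:2) or vehicle. Sacrifice at 2 h. Excised tumors analysed by western blot for pERK1/2 and pAKT.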

The test system of assay [10] is Mus musculus. Put plainly: In-vivo inhibition of MEK1 in human A549 cells xenografted nude Foxn1nu mouse assessed as reduction in tumor ERK1/2 phosphorylation dosed through oral gavage 2 hrs before mouse sacrifice by Western blot method. It counts as functional, organism-based. The gist of the method:
as §3

For assay [11], the system named is Mus musculus. Put plainly: In-vivo inhibition of PI3K in human D54 cells xenografted nude Foxn1nu mouse assessed as reduction in tumor AKT phosphorylation dosed through oral gavage 2 hrs before mouse sacrifice by Western blot method. The format is functional, organism-based. The method in brief: as §3
Assay [12] has as its system Mus musculus. Put plainly: In-vivo inhibition of PI3K in human A549 cells xenografted nude Foxn1nu mouse assessed as reduction in tumor AKT phosphorylation dosed through oral gavage 2 hrs before mouse sacrifice by Western blot method. It counts as functional, organism-based. The gist of the method:
as §3

Assay [13] concerns D54. Put plainly: Cytotoxic activity against human D54 cells assessed as reduction in cell viability incubated for 48 hrs in presence of PD0325901 by alamar blue assay. It counts as functional, cell-based. The method in brief: as §1
A short description of assay [14]: Inhibition of PI3K (unknown origin) assessed as reduction in lipid kinase activity by fluorescence-based Adapta TR-FRET assay. Also on record: species or system Homo sapiens.
Assay [15] addresses T1, Dual specificity mitogen-activated protein kinase kinase 1. Description: Inhibition of purified MEK1 (unknown origin) assessed as reduction in phosphorylation of inactive Erk2 incubated for 30 mins by Kinase-Glo luminescent kinase assay.
Assay [16] deals with Mus musculus. Description: In-vivo inhibition of MEK1 in human D54 cells xenografted nude Foxn1nu mouse assessed as reduction in tumor ERK1/2 phosphorylation at 375 mg/kg, po dosed 2 hrs before mouse sacrifice by Western blot method. The format is functional. The method in brief: as §3
Assay [17] deals with Mus musculus. Put plainly: In-vivo inhibition of PI3K in human D54 cells xenografted nude Foxn1nu mouse assessed as reduction in tumor AKT phosphorylation at 375 mg/kg, po dosed 2 hrs before mouse sacrifice by Western blot method. It counts as functional. The gist of the method:
as §3

pIC50: −log10 of the molar value. Activity calls are given as the source filed them. No cut-off for these calls is given here.

Dual specificity mitogen-activated protein kinase kinase 1 (Mus musculus, UniProt P31938), sequence (P31938 whole entry): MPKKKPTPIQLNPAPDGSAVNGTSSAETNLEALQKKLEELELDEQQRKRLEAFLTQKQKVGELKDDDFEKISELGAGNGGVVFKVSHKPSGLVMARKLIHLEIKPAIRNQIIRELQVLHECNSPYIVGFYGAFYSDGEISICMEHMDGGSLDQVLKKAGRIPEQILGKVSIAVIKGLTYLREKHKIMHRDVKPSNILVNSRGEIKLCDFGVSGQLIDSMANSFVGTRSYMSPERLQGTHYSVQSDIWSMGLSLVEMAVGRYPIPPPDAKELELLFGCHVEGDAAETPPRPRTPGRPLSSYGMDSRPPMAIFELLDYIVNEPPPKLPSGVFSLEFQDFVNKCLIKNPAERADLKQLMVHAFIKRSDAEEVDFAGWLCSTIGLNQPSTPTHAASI

Regarding `CNCCONC(=O)c1ccc(F)c(F)c1Nc1ccc(I)cc1F`, the pIC50 in [1] was 7.70.

As to `O=C(NOC[C@H](O)CO)c1ccc(F)c(F)c1Nc1ccc(I)cc1F`, the inhibition result in assay [2] and in assay [4] was “Dose-dependent effect” in each case. The result in [3] was Active.

Take `O=C(CNCCONC(=O)c1ccc(F)c(F)c1Nc1ccc(I)cc1F)NCCCCCC(=O)N1CCN(c2nc(N3CCOCC3)nc(-n3c(C(F)F)nc4ccccc43)n2)CC1`: the inhibition result in [2] and in assay [4] was “Dose-dependent effect” throughout. Besides, the inhibition entry in assay [5], in [6], in assay [7] and in [8] was “Active” throughout.

Take `O=C(NOCCNCCCCCC(=O)N1CCN(c2nc(N3CCOCC3)nc(-n3c(C(F)F)nc4ccccc43)n2)CC1)c1ccc(F)c(F)c1Nc1ccc(I)cc1F`: the inhibition result in assay [2] and in assay [4] was “Dose-dependent effect” each time. The inhibition entry in assay [9], in [10], in assay [5], in assay [6], in [7] and in assay [11] was “Active” each time. For the same compound, the inhibition entry in [12] and in assay [8] was “Active” each time.

Consider `FC(F)c1nc2ccccc2n1-c1nc(N2CCOCC2)nc(N2CCOCC2)n1`, for which the inhibition entry in assay [2] and in assay [4] was “Dose-dependent effect” throughout. Moreover, in assay [13], the result was Active.

Consider `O=C(NOCCOCCOCCOCCN1CCN(c2nc(N3CCOCC3)nc(-n3c(C(F)F)nc4ccccc43)n2)CC1)c1ccc(F)c(F)c1Nc1ccc(I)cc1F`, for which the inhibition result in [2] and in [4] was “Dose-dependent effect” in each case. The pIC50 is 6.72 in [14] and 10.82 in assay [15]. The inhibition entry in [5], in assay [6], in [7] and in assay [8] was “Active” each time. Also, the values for the inhibition in vivo at 375 mg/kg in [16] and in [17] were 95% and 67%, respectively.

In the case of `O=C(NOCCNCCCCS(=O)(=O)N1CCN(c2nc(N3CCOCC3)nc(-n3c(C(F)F)nc4ccccc43)n2)CC1)c1ccc(F)c(F)c1Nc1ccc(I)cc1F`, the inhibition result in assay [2] and in assay [4] was “Dose-dependent effect” each time. In [14], the pIC50 was 6.55. The inhibition entry in assay [7] and in assay [8] was “Active” each time.
